MT stabilizer – microtubule stabilizers in HeLa cells; HeLa tubulin immunostaining HCS, 24 h; share of cells brighter than vehicle mean+2SD; % tubulin-high responders, % at 10 µM; hit rate 0.83% among 200,000; AID 2205;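 active = plate Z-score above 3 for both tubulin-high and condensed-nucleus cell shares, with cell loss under 80%, at 10 µM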;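 note: anti alpha tubulin signal scored within the nucleus-defined area of each cell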
IEC-6 tox – kills IEC-6 intestinal cells in KLF5 counter-screen; hit rate 0.78% among 290,000; inhibition, % at 5 µM; AID 1825; IEC-6 cytotoxicity, luminescence viability
Ba/F3 V617F tox – loss of viability in JAK2V617F-driven Ba/F3 cells. Ba/F3 EpoR-JAK2V617F viability, ATP luminescence. inhibition, % at 5.6 µM. hit rate 1.1% among 220,000. AID 1446;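 active = inhibition above the campaign mean plus 3 SD over all tested compounds, cut at about 24% in these data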;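 note: cytokine-independent growth of Ba/F3 cells driven by EpoR plus mutant JAK2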
BaF3 tox – parental Ba/F3 viability inhibition as JAK2V617F counter-screen. CellTiter-Glo ATP luminescence. inhibition, % at 5.6 µM. hit rate 1.1% among 220,000. AID 1486;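 active = inhibition above a per-campaign cutoff, the mean inhibition of all tested compounds plus 3 SD, cut at about 27% in these data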
bCat nuc transl – beta-catenin nuclear translocation modulation; hit rate 0.3% among 190,000; AID 1665; nuclear translocation activity, % at 5 µM; HeLa beta-catenin nuclear translocation, immunofluorescence imaging;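 active = nuclear translocation activity above 50% at 5 µM, with a well cell count of 50 or more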;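 note: per-cell ratio of nuclear to cytoplasmic median beta-catenin stain intensity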
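Read-out: Nuclear/cytoplasmic beta-catenin signal ratio, % activation | Assay system: Human HeLa cell line | Times: 24 h compound exposure at 37°C, 5% CO2 | Signal: Fluorescence imaging of beta-catenin antibody stain plus DAPI | Dosing: 5 µM primary, 0.02–20 µM confirmation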
APP transl inh – APP translation inhibition; AID 1285; hit rate 0.82% among 190,000; inhibition, % at 2 µM; SH-SY5Y APP 5'UTR-luciferase reporter, luminescence;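 active = inhibition above a set limit, derived from the sample mean plus 3 SD, cut at about 45% in these data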
IEC-6 cytotox cf – confirmation of cytotoxic compounds in rat IEC-6 intestinal epithelial cells | shares compounds with IEC-6 tox | IEC-6 rat intestinal epithelial viability, luminescence | inhibition, % at 5 µM | hit rate 63% among 1,900 | AID 1907
Hits are given with their value; n = inactive; x = no result given. Sampled rows, rich in hits. Any-hit rate of the full collection: about 2.2%. Cut-off read from the data, not from the text of the source, unless noted: active = inhibition above about 22%; inactive = the rest.

SMILES | MT stabilizer | IEC-6 tox | Ba/F3 V617F tox | BaF3 tox | bCat nuc transl | APP transl inh | IEC-6 cytotox cf
Cc1ccc(Nc2nc(N/N=C\c3ccc4c(c3)OCO4)nc(N3CCOCC3)n2)cc1 | n | 49 | n | n | n | n | 67
O=C(Nc1ccc(Cc2ccncc2)cc1)c1ccc([N+](=O)[O-])o1 | x | 51.4 | x | x | x | x | n
O=c1[nH]nc(-c2ccc(NCCO)c([N+](=O)[O-])c2)c2ccccc12 | x | n | x | x | x | x | x
CCCCOc1ccc(Br)cc1/C(C)=N/NC1=NCCN1 | n | 83 | 80 | 75 | 52 | 96 | 66
CCOC(=O)c1[nH]c2c(c1C)C(=O)CC(c1ccc(OCC)c(OC)c1)C2 (centres undefined) | n | n | n | n | n | n | x
COc1ccc(Cl)cc1NC(=O)CN(C)CC(=O)Nc1cc(OC)c(OC)c(OC)c1 | x | 40 | x | x | x | x | 33
CC1CCN(Cc2c(C(=O)N/N=C/c3ccccc3O)nnn2-c2nonc2N)CC1 | x | 47.2 | x | x | x | x | 41.8
CCCCCCOc1ccc(/C(C)=N/NC2=NCCN2)cc1[N+](=O)[O-] | n | n | n | n | n | n | x
CCOc1ccc2[nH]c(C(=O)N/N=C/c3ccc(OC)cc3)cc2c1 | x | 84.4 | x | x | x | x | 58.0
COc1cccc(/C=N/NC(=S)Nc2cccc(S(=O)(=O)N(C)C)c2)c1 | x | n | n | n | n | x | x
O=[N+]([O-])c1cc(Cl)cc2c1nc(NCCO)c1ccccc12 | x | 25 | n | n | n | x | 26
CCOC(CCn1ccc(O)c(Cc2ccc(Cl)cc2)c1=O)OCC | x | n | x | x | x | x | x
CC(=O)Nc1ccc2nc(NC(=O)c3ccc([N+](=O)[O-])o3)sc2c1 | x | 56.5 | x | x | x | x | n
CC1(C)NC(=O)N(CCCCOc2ccc(Cl)cc2)C1=O | n | n | n | n | n | n | x
O=C(/C=C/c1cn(-c2ccccc2)nc1-c1cccnc1)N1CCCC1 | n | n | n | n | n | n | x
N#CC1=C(N)Oc2cc(N)ccc2C1c1ccsc1 (centres undefined) | n | n | n | n | n | n | x
O=C(COc1ccc(Cl)cc1)Nc1ccc(N2CCN(C(=O)c3ccco3)CC2)cc1 | n | n | n | n | n | n | x
Cc1c(NC(=O)c2ccc([N+](=O)[O-])o2)cccc1-c1nc2ncccc2o1 | x | 100 | x | x | x | x | n
CCn1nc(C)cc1-c1nnc(Sc2ncc([N+](=O)[O-])s2)n1C | x | 101.9 | x | x | x | x | 25.5
CCC(NC(=S)NCc1ccc(F)cc1)c1ccccc1 (centres undefined) | x | n | x | x | x | x | x
CSc1nnc(NC(=O)c2nc(S(=O)(=O)Cc3cccc(C)c3)ncc2Cl)s1 | x | 45 | x | x | x | x | n
CCN1CCN(S(=O)(=O)c2ccc(C(=O)Nc3sc4c(c3C(N)=O)CCN(CC)C4)cc2)CC1 | x | n | x | x | x | x | x
CCN(CC)c1ccc(/C=N/NC(=O)c2nnn(-c3nonc3N)c2C(C)C)c(O)c1 | x | 96.7 | x | x | x | x | 67.8
Cc1nnc(N/N=C\c2ccc(-c3ccccc3[N+](=O)[O-])o2)n1N | n | 57.8 | n | n | n | n | n
CC(=O)NC(c1cccc([N+](=O)[O-])c1)c1ccc2cccnc2c1O (centres undefined) | x | 94 | x | x | x | x | 77
SMILES | MT stabilizer | IEC-6 tox | Ba/F3 V617F tox | BaF3 tox | bCat nuc transl | APP transl inh | IEC-6 cytotox cf
COc1ccc(-c2n[nH]c3c2CN(C(=O)c2ccc(OC)c(OC)c2)CC3)cc1 | x | 40.1 | x | x | x | x | n
O=S(=O)(c1ccc2c(c1)nc(COc1ccc(Cl)cc1)n2CC1CCCO1)N1CCOCC1 (centres undefined) | n | 37 | 33 | 56 | n | n | n
Cc1ccccc1OCC(O)CNC1CCC(NCC(O)COc2ccccc2C)CC1 (centres undefined) | x | 100.9 | x | x | x | x | 101.0
O=C(COc1ccccc1Cl)Nc1ccccc1C(=O)N1CCCCC1 | x | n | x | x | x | x | x
CC(C)(C)c1ccc(OCCCn2ccnc2)cc1 | x | n | x | x | x | x | x
COCCOC(=O)c1[nH]c2c(c1C)C(=O)CC(c1cccs1)C2 (centres undefined) | 23.3 | 78.7 | 74.1 | 74.8 | n | 85.4 | 54.8
CCOc1ccc(C)cc1S(=O)(=O)n1cnc2ccccc21 | x | 51 | x | x | x | x | 29
O=C(N/N=C/c1ccc2c(c1)OCO2)c1ccc2ccccc2n1 | n | n | n | n | n | n | x
O=C(Nc1cc(=O)[nH]c(=O)[nH]1)c1cc(Cl)ccc1Cl | x | 45 | x | x | x | x | n
S=C(NCc1ccccc1)NCc1ccccc1Cl | x | n | x | x | x | x | x
CCCCCCCCCC[n+]1cccc2c3ccccc3ccc21 | n | 52 | 101 | 92 | x | n | 36
COc1ccc(CNC(=O)C2=CC(c3ccc(OC)cc3)=NS(=O)(=O)N2C)cc1 | x | n | x | x | x | x | x
O=C(CSc1nc2cc([N+](=O)[O-])ccc2n1-c1ccc(F)cc1)NC1CCS(=O)(=O)C1 (centres undefined) | n | n | n | n | n | n | x
